# A selection: hits, their analogues and other compounds. The true share with any hit is near 1.2%.
# ARNT TACC3 PPI = disrupts binding between human ARNT and TACC3. AID 623870. inhibition, % at 9.99 µM. Q9Y6A5. AlphaScreen His-ARNT PAS-B/GST-TACC3 binding, luminescence; TACC3 fragment carries E629A point mutation. 390,000 compounds, 0.66% hits;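 active = mean inhibition of replicates at least 50% and at least half of replicates each reaching 50%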;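 also: 0% = complete ARNT plus TACC3 wells and 100% = ARNT alone without TACC3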
# CAL PDZ FP-1 = human CAL PDZ-peptide interaction inhibition; Q9HD26; purified CAL PDZ, TMR-peptide fluorescence polarization, 1 h; inhibition, % at 20 µM; 330,000 compounds, 0.02% hits; AID 504414;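 active = highest replicate inhibition of at least 40%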;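 also: plate controls were DMSO neutral control wells for no effect and unlabeled competitor peptide control wells for full effect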
#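 Material: tagged CAL PDZ protein CerCALP, purified; buffer or medium: sodium phosphate/NaCl buffer pH 7.4 with TCEP, IgG, Thesit; also added: fluorescent TMR peptide probe; schedule: 1 h incubation at room temperature before polarization reading; technique: fluorescence polarization from S- and P-plane intensities, G-factor corrected; control set: unlabelled peptide and DMSO controls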
# CAL PDZ FP-2 = CAL PDZ (human) peptide binding inhibition; 300,000 compounds, 0.92% hits; Q9HD26; AID 602252; purified CAL PDZ, TMR-peptide fluorescence polarization, 1 h; inhibition, % at 24.9 µM;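 active = mean inhibition of at least 30% with at least half of replicates also reaching 30%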;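 also: 0% = DMSO neutral control and 100% = excess unlabeled competitor peptide PRC23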
# * marks the source's active call; other numbers are inactive results; nt = no result shown; + = active, no number.
SMILES,ARNT TACC3 PPI,CAL PDZ FP-1,CAL PDZ FP-2
CC(C)c1ccc(C2OCC(C)([N+](=O)[O-])CO2)cc1 (stereo not drawn),-1.9,19.5,90.6*
C[C@H]1CN([C@@H](C)CO)C(=O)Cc2cc(NC(=O)C3CC3)ccc2O[C@H]1CN(C)S(=O)(=O)c1ccccc1,-4.9,nt,nt
COc1ccc(Cc2nnc3sc(SCC(=O)Nc4ccccc4)nn3c2=O)cc1OC,62.8*,-1.5,-1.2
COc1cc(Br)c(C(=O)c2nccc3cc(OC)c(OC)cc23)cc1OC,10.2,71.1*,-2.5
C[C@@H]1CN([C@@H](C)CO)C(=O)c2cc(NC(=O)Nc3ccc4c(c3)OCO4)ccc2O[C@@H](C)CCCCO[C@H]1CN(C)C(=O)Nc1ccccc1,8.7,nt,nt
CCOC(=O)c1cnc(-n2nc(C)cc2C)nc1Nc1ccc(N(C)C)cc1,2.2,-0.3,1.6
Cc1cc(NC(=O)CCC(=O)N(Cc2ccco2)C(C(=O)NC2CCCCC2)c2ccccc2)no1 (stereo not drawn),-2.7,-1.1,39.1*
NC(=O)Nc1ccc(C(=O)OCC(=O)N(Cc2ccccc2)C2CCS(=O)(=O)C2)cc1 (stereo not drawn),-5.7,-0.4,36.6*
COc1cccc(/C=N/NC(=O)Cn2ccnc2C)c1,nt,-1.4,0.8
Cc1noc(C)c1C(=O)N(C)C[C@H]1OCc2ccccc2-c2c(n(C)c3ccccc23)C(=O)N([C@H](C)CO)C[C@H]1C,4.1,nt,nt
COc1cccc(NC(=O)CN2C(=O)NC3(CCc4ccccc43)C2=O)c1 (stereo not drawn),2.0,-1.7,73.1*
Cc1onc(-c2ccccc2)c1C(=O)NC(=S)NNC(=O)c1ccc(O)cc1O,95.4*,-1.2,-4.8
Cc1ccc(S(=O)(=O)N(C)C[C@H]2Oc3ccc(NS(=O)(=O)c4ccccc4)cc3C(=O)N([C@H](C)CO)C[C@@H]2C)cc1,0.6,nt,nt
CC(COc1ccccc1)OC(=O)Nc1ccccc1 (stereo not drawn),-11.3,31.3,60.9*
CN(C(=O)c1ccc(NC(=O)Cc2ccccc2)cc1)c1ccccc1,-0.3,2.2,-5.0
C[C@@H]1CN([C@@H](C)CO)C(=O)c2cc(NS(=O)(=O)c3cn(C)cn3)ccc2O[C@@H](C)CCCCO[C@H]1CN(C)S(=O)(=O)c1ccc(Cl)cc1,-3.0,nt,nt
COc1ccc(NC(=O)N(C)C[C@@H]2Oc3ccc(NC(=O)Nc4cccc5ccccc45)cc3CC(=O)N([C@@H](C)CO)C[C@H]2C)cc1,0.7,nt,nt
CCCNC(=O)N(C)C[C@H]1Oc2cc(C#CCC(C)C)ccc2S(=O)(=O)N([C@@H](C)CO)C[C@@H]1C,-6.8,nt,nt
O=C(NCCc1ccccc1C(F)(F)F)C1CCC(=O)N(CCCN2CCCC2=O)C1 (stereo not drawn),-2.1,0.5,51.6*
C[C@H]1CN([C@@H](C)CO)C(=O)Cc2cc(NC(=O)Nc3ccccc3)ccc2O[C@H]1CN(C)S(=O)(=O)c1ccccc1,-2.5,nt,nt
O=C1NC(c2ccc(Br)cc2)Nc2sc3c(c21)CCC3 (stereo not drawn),6.0,-0.8,-2.8
Cc1ccc(S(=O)(=O)N(C)C[C@@H]2OCCCC[C@H](C)Oc3ccc(NC(=O)c4ccccc4)cc3C(=O)N([C@H](C)CO)C[C@@H]2C)cc1,-13.7,nt,nt
CC(=O)CC1(O)C(=O)N(Cc2ccccc2)c2ccccc21 (stereo not drawn),-6.4,-1.3,0.5
O=C(COC(=O)c1ccc([N+](=O)[O-])o1)Nc1ccc(N2CCOCC2)cc1,4.9,-0.2,-3.0
C[C@@H]1CN([C@H](C)CO)C(=O)c2cc(N(C)C)ccc2O[C@@H](C)CCCCO[C@@H]1CN(C)S(C)(=O)=O,7.0,nt,nt
SMILES,ARNT TACC3 PPI,CAL PDZ FP-1,CAL PDZ FP-2
CN(C)CC(=O)Nc1ccc2c(c1)[C@@H]1C[C@@H](CC(=O)NCc3ccc(-c4ccccc4)cc3)O[C@@H](CO)[C@@H]1O2,6.9,nt,nt
Nn1c(SCc2ccccn2)nncc1=O,55.6*,-1.7,-4.0
Cc1cccc(C(=O)NCc2ccc(S(N)(=O)=O)cc2)c1[N+](=O)[O-],-1.1,-0.3,45.8*
CC1CCc2cc(F)ccc2N1C(=O)c1cccs1 (stereo not drawn),-3.0,-1.1,31.6*
Cc1ccccc1Nc1cc2ccccc2c(=O)[nH]1,23.7,0.1,-0.9
Cc1cccc(N2CCN(C(=O)c3cccc(S(=O)(=O)N4CCCCC4)c3)CC2)c1C,5.0,-0.1,69.0*
C[C@H](CO)N1C[C@H](C)[C@H](CN(C)S(=O)(=O)c2cn(C)cn2)Oc2ccc(NC(=O)Cc3cn(C)c4ccccc34)cc2C1=O,-8.2,nt,nt
C[C@@H](NC(=O)C[C@@H]1C[C@@H]2c3cc(NC(=O)Nc4ccccc4F)ccc3O[C@@H]2[C@@H](CO)O1)c1ccccc1,-13.0,nt,nt
COC(=O)c1cn(NC(=O)Cc2cccc(OC)c2)c(=O)c2ccccc12,-2.7,-0.9,33.5*
O=C(c1ccc(F)cc1F)N1CCN(S(=O)(=O)c2ccc3c(c2)OCCO3)CC1,-1.8,-1.0,30.7*
CCCNC(=O)Nc1ccc2c(c1)OC[C@H](C)N(C(C)=O)C[C@@H](C)[C@@H](OC)CN(C)C2=O,-3.3,nt,nt
C[C@@H]1CN([C@@H](C)CO)C(=O)c2cc(NC(=O)Nc3ccc4c(c3)OCO4)ccc2O[C@@H]1CN(C)C(=O)Nc1ccc(C(F)(F)F)cc1,15.2,nt,nt
CS(=O)(=O)N1CCc2cc(C(=O)OCC(=O)c3ccccc3)ccc21,-2.3,-1.9,98.2*
Cn1cc([N+](=O)[O-])c(C(=O)NCc2ccccc2)n1,-5.6,-0.4,30.2*
CNc1nc(NN)nc(Nc2ccccc2)n1,35.1,-2.2,58.2*
C[C@@H]1CCCCO[C@@H](CN(C)C(=O)Cc2ccccc2)[C@@H](C)CN([C@@H](C)CO)C(=O)c2cc(NC(=O)CCC(F)(F)F)ccc2O1,-3.4,nt,nt
CCC(=O)Nc1nc(N)n(-c2ccccc2)n1,-12.5,-1.2,-2.0
O=C(NNC(=O)C12CC3CC(CC(C3)C1)C2)c1ccncc1,-8.0,-1.1,nt
O=C(Nc1nnc(C2=COCCO2)o1)c1ccc(S(=O)(=O)N2CCCC2)cc1,44.8,-1.1,1.0
CC(NNC(=S)N1CCN(c2ccccn2)CC1)c1nccc2ccccc12 (stereo not drawn),63.4*,-1.3,-2.1
COC(=O)C[C@H]1C=C[C@H](N)[C@H](CO)O1,-3.4,nt,nt
CN1C[C@H]2[C@@H](c3ccccc31)[C@H](CO)N2C(=O)Nc1ccccc1,-9.7,nt,nt
CN(C)c1ccc(O)c2c1CC1CC3[C@@H](N(C)C)C(=O)C(C(N)=O)C(=O)[C@]3(O)C(=O)C1C2=O (stereo partly drawn),59.7*,0.8,1.7
c1ccc(-c2nn[nH]n2)cc1,-8.1,-0.4,nt
O=C(Nc1ccc(Br)cc1)c1cccc(-n2cnnn2)c1,1.5,-0.4,-5.3
SMILES,ARNT TACC3 PPI,CAL PDZ FP-1,CAL PDZ FP-2
CC1CCN(S(=O)(=O)c2ccc(C(=O)Nc3ncccc3O)cc2)CC1,-6.9,-2.2,-7.9
C[C@@H]1CCCCO[C@@H](CN(C)CC2CCCCC2)[C@H](C)CN([C@@H](C)CO)C(=O)c2cc(NS(=O)(=O)c3ccc(F)cc3)ccc2O1,-7.0,nt,nt
COc1ccc(CNC(=O)C[C@H]2C[C@H](C(=O)N3CCOCC3)[C@@]3(CCC4CCCC4)c4[nH]c5cc(CCC(=O)N(C)C)ccc5c4CCN3C2=O)cc1OC,3.2,0.0,51.0*
COc1ccc(CCNC(=O)C23CCC(C)(C(=O)C2=O)C3(C)C)cc1OC (stereo not drawn),-7.6,-1.2,-2.1
COc1ccccc1CNC(=O)COC(=O)c1cccnc1SCC(=O)NCc1ccccc1OC,-2.5,-5.8,83.3*
O=C(N/N=C/c1ccco1)c1cc(-c2cccs2)[nH]n1,3.9,-5.1,40.6*
C[C@H](CO)N1C[C@H](C)[C@H](CN(C)C(=O)Nc2ccc3c(c2)OCO3)OCCCC[C@H](C)Oc2ccc(NS(=O)(=O)c3cn(C)cn3)cc2C1=O,2.5,nt,nt
COc1ccc(OC)c(NC(=O)C2CCCN(S(=O)(=O)c3c(C)noc3C)C2)c1 (stereo not drawn),0.5,nt,-4.5
C[C@H](NC(=O)C[C@@H]1C[C@H]2c3cc(NC(=O)C4CCC4)ccc3O[C@H]2[C@@H](CO)O1)c1ccccc1,-11.2,nt,nt

# Screening data from PubChem.
